This passage reports IC50, inhibition and Activity results from ChEMBL document CHEMBL3877241 (J Med Chem, 2016).

SMILES strings stand for the structures. The source made the active and inactive calls. The rule behind the calls is not given here.

For assay [1], the target named is T1, Protein deacetylase HDAC6 (Homo sapiens, UniProt Q9UBN7).
T1 sequence (Q9UBN7 whole entry): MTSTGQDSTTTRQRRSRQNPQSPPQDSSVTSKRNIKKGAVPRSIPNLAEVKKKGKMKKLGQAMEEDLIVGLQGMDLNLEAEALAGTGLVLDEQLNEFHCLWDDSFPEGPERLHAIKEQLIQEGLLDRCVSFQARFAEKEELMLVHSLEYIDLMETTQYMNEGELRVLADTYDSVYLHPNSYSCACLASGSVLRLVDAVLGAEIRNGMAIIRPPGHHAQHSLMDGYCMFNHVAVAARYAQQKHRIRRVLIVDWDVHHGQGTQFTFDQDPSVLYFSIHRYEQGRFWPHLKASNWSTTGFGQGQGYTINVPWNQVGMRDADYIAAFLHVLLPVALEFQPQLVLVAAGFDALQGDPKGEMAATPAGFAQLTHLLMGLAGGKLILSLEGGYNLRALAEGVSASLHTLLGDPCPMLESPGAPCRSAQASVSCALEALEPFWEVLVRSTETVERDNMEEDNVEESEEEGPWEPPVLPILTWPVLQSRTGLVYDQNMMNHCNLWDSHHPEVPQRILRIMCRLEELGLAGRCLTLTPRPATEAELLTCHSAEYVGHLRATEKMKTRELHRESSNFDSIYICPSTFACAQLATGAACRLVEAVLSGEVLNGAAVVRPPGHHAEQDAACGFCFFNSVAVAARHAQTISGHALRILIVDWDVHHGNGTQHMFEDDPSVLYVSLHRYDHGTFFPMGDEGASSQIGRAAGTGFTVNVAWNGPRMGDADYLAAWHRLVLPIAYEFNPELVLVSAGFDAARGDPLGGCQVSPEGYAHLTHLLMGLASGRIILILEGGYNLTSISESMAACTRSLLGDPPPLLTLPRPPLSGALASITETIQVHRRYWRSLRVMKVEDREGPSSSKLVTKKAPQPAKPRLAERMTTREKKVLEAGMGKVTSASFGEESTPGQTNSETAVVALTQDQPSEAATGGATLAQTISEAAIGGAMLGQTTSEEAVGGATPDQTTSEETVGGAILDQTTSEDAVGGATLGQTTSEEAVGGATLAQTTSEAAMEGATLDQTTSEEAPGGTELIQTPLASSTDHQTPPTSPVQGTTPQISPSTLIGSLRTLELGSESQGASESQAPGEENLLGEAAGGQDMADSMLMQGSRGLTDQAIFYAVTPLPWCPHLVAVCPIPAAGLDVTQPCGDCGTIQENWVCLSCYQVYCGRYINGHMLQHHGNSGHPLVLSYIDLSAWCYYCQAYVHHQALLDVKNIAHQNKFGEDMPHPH
Kind of assay: Inhibition of full length human recombinant N-terminal GST-tagged HDAC6 (1 to 1215 residues) expressed in sf9 cells preincubated with enzyme followed by fluorogenic Arg-His-Lys-Lys(Ac)-AMC substrate addition measured after 2 hrs by fluorescence assay.

The target of assay [2] is T2, Tyrosine-protein kinase JAK2 (Homo sapiens, UniProt O60674). The assay is described as follows: Inhibition of JAK2 (unknown origin) preincubated for 20 mins followed by [33P]ATP addition measured after 120 mins by Hotspot assay.
Assay [3] deals with Histone deacetylase 9 (Homo sapiens) (UniProt Q9UKV0). The assay is described as follows: Inhibition of HDAC9 (unknown origin) at 10 uM preincubated with enzyme followed by acetyl-Lys(trifluoroacetyl)-AMC substrate addition measured after 2 hrs by fluorescence assay relative to control. In short, it runs like this:
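Fluorogenic HDAC assay in 50 mM Tris-HCl pH 8.0, 137 mM NaCl, 2.7 mM KCl, 1 mM MgCl2. Enzyme pre-incubated with compound delivered in DMSO. Substrate then added: Arg-His-Lys(Ac) at 50 μM for most isoforms, or acetyl-Lys(trifluoroacetyl)-AMC for class IIa. Incubated 2 h at 30 °C, stopped with developer plus trichostatin A, read at Ex/Em 360/460 nm at endpoint. IC50 from 10-dose curves.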

The target in assay [4] is Polyamine deacetylase HDAC10 (Homo sapiens, UniProt Q969S8). Kind of assay: Inhibition of HDAC10 (unknown origin) preincubated with enzyme followed by fluorogenic Arg-His-Lys-Lys(Ac)-AMC substrate addition measured after 2 hrs by fluorescence assay.
The target in assay [5] is Mast/stem cell growth factor receptor Kit (Homo sapiens, UniProt P10721). The assay is described as follows: Inhibition of human KIT (I571 to D952 residues) expressed in bacterial expression system assessed as residual activity at 100 nM by KINOMEScan assay relative to control. In short, it runs like this:
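Done by DiscoveRx as an ATP-site binding panel covering 97 kinases across the kinome. It measures binding rather than inhibition of phosphate transfer. The compound was tested at 100 nM, and the result is expressed as percent of control binding.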

Assay [6] has as its target Mitogen-activated protein kinase 8 (Homo sapiens, UniProt P45983). The assay is described as follows: Inhibition of full length human MAPK8 (M1 to Q384 residues) expressed in mammalian expression system assessed as residual activity at 100 nM by KINOMEScan assay relative to control. Put shortly: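 DiscoveRx KINOMEscan competition binding against ATP sites in a 97-kinase panel, with compound at 100 nM. Binding reported as % of control.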

Assay [7] addresses Non-receptor tyrosine-protein kinase TYK2 (Homo sapiens, UniProt P29597). The assay is described as follows: Inhibition of human TYK2 (V877 to C1187 residues) expressed in mammalian expression system by KINOMEScan assay.
The target in assay [8] is Tyrosine-protein kinase JAK3 (Homo sapiens, UniProt P52333). Kind of assay: Inhibition of human JAK3 JH1 catalytic domain (I781 to S1124 residues) expressed in mammalian expression system by KINOMEScan assay.
The nature of assay [9]: Antiproliferative activity against human KHYG cells after 48 hrs by CellTiter-Glo assay. It is filed as functional, cell-based.
Assay [10] deals with T2, Tyrosine-protein kinase JAK2. The assay is described as follows: Inhibition of JAK2 in IL-6-stimulated human MOLM14 cells assessed as suppression of STAT3 phosphorylation at TY705 residue at 1.5 uM pretreated for 3 hrs followed by IL-6 stimulation by immunoblot method. It is filed as cell-based. The settings on record: MOLM-14. In short, it runs like this: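 Cells (at least 3x10^6 per condition; KMS-12-BM or MOLM-14) pretreated with compound for 3 h, then stimulated with IL-6 10 ng/mL for 15 min. Cells lysed, equal protein run on SDS-PAGE and transferred to PVDF. Immunoblotted for p-STAT3 (Tyr705), with membranes re-probed for total STAT3. Reference JAK2 inhibitor control at 2 µM (KMS-12-BM) or 0.1 µM (MOLM-14).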

The test system of assay [11] is MOLM-14. Kind of assay: Induction of apoptosis in human MOLM14 cells assessed as early apoptotic cells at 1.5 uM after 48 hrs by Annexin-V FITC/propidium iodide staining based flow cytometry (reference value: 3.6 to 3.7%). It is filed as functional.
Assay [12] relates to MOLM-14. The assay is described as follows: Induction of apoptosis in human MOLM14 cells assessed as necrotic cells at 3 uM after 48 hrs by Annexin-V FITC/propidium iodide staining based flow cytometry (reference value: 0.1%). It counts as functional. In short, it runs like this:
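MOLM-14 cells treated 48 h at the stated concentrations; doxorubicin as positive control. Stained with Annexin V-FITC and propidium iodide and analysed by flow cytometry (at least 10,000 events). Gated quadrants: Annexin V−/PI− viable, Annexin V+/PI− early apoptotic, Annexin V+/PI+ late apoptotic.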

T2 sequence (O60674 whole entry): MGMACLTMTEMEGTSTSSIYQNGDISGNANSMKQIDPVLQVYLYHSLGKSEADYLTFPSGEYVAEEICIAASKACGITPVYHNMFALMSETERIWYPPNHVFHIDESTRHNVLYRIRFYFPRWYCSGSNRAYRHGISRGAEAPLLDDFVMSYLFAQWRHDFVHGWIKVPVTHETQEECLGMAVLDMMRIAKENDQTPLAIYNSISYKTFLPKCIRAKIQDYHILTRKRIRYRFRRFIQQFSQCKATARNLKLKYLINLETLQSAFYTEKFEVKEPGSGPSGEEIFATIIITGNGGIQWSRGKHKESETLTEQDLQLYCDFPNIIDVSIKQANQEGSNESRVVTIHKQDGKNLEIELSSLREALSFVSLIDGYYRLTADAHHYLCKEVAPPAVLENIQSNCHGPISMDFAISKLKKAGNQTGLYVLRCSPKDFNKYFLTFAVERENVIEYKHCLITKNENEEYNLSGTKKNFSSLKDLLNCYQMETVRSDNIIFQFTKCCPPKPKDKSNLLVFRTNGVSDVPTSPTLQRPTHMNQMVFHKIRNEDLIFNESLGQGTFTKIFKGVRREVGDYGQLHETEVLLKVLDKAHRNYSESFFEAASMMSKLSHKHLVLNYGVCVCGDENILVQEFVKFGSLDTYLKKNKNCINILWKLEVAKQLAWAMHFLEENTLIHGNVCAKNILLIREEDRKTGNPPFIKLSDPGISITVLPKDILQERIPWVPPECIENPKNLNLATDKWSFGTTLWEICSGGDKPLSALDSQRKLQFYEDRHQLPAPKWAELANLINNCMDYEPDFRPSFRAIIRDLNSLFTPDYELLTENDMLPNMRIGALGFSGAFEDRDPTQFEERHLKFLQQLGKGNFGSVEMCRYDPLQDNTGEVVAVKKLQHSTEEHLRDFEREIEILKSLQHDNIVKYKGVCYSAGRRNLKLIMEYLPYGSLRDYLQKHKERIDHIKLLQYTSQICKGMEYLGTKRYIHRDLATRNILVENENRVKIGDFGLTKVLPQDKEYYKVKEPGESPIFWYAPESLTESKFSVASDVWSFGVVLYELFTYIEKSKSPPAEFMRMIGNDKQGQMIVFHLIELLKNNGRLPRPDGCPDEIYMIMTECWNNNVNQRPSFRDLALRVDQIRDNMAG
Sequence of Mitogen-activated protein kinase 8 (P45983 whole entry, the tested form may be a part): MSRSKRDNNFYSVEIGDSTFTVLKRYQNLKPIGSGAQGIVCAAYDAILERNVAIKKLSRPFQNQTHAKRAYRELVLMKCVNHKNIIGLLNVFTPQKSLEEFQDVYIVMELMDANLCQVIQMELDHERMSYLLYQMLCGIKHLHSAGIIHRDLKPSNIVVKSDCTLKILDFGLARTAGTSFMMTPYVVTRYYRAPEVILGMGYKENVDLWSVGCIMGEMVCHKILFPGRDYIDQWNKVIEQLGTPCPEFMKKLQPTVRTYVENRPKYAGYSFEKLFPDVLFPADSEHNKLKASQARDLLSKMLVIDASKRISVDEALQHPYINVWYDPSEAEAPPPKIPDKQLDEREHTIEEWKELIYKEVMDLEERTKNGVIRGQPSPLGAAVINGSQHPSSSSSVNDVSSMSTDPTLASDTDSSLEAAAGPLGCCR
Sequence of Mast/stem cell growth factor receptor Kit (P10721 whole entry, the tested form may be a part): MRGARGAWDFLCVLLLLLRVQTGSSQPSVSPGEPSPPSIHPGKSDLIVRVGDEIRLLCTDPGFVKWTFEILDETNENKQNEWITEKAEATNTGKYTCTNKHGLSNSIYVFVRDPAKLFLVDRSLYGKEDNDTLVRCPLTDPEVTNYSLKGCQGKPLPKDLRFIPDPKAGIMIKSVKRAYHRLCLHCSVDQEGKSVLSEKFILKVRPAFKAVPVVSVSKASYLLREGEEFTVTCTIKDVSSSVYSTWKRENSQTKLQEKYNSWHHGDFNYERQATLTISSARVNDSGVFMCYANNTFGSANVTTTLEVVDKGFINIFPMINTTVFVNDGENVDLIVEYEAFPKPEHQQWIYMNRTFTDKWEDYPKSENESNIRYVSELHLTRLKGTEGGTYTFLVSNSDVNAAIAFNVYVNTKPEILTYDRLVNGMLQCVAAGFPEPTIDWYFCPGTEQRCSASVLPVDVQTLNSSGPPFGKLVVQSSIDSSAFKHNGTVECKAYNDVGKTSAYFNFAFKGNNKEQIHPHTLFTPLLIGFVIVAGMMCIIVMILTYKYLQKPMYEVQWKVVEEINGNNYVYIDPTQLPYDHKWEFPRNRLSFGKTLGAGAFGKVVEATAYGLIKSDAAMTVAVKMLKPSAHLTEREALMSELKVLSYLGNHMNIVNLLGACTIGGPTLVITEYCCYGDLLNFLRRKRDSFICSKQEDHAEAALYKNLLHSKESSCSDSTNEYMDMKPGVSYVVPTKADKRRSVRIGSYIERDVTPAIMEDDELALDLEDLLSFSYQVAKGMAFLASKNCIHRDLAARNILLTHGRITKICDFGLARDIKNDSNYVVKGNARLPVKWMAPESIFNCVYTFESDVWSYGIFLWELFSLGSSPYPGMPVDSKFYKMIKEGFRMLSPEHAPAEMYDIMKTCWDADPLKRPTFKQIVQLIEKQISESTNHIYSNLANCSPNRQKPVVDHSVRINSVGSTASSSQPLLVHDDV
Sequence of Tyrosine-protein kinase JAK3 (P52333 whole entry, the tested form may be a part): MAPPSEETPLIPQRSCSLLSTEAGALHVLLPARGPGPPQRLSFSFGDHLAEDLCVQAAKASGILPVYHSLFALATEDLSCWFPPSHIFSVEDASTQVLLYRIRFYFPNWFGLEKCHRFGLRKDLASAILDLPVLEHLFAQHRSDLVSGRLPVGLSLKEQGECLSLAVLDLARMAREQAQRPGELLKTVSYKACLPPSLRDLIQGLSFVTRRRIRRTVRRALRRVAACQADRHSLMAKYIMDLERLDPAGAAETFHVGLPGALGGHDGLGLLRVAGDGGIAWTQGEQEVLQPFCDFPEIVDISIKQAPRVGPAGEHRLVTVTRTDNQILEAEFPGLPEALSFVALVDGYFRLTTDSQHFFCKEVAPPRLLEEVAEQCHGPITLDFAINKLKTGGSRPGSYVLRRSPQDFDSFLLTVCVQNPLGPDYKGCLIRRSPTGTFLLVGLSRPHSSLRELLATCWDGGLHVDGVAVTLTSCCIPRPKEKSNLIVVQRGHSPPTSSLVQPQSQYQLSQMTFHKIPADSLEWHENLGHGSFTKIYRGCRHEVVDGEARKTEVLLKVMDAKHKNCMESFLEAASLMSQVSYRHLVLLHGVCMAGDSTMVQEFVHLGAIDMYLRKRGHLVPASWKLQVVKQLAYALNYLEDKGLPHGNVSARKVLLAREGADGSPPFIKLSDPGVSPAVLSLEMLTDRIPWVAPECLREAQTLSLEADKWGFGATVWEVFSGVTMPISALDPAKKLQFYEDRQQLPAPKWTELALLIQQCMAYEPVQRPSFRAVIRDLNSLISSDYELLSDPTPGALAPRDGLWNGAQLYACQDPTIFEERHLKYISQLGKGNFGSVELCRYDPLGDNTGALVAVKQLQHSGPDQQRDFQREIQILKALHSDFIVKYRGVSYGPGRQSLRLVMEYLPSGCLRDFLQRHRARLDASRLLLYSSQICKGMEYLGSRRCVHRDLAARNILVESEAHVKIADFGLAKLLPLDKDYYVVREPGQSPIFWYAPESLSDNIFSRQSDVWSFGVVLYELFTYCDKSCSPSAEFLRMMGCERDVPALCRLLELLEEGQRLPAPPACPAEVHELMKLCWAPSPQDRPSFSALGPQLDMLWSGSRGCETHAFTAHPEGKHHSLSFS
Sequence of Non-receptor tyrosine-protein kinase TYK2 (P29597 whole entry, the tested form may be a part): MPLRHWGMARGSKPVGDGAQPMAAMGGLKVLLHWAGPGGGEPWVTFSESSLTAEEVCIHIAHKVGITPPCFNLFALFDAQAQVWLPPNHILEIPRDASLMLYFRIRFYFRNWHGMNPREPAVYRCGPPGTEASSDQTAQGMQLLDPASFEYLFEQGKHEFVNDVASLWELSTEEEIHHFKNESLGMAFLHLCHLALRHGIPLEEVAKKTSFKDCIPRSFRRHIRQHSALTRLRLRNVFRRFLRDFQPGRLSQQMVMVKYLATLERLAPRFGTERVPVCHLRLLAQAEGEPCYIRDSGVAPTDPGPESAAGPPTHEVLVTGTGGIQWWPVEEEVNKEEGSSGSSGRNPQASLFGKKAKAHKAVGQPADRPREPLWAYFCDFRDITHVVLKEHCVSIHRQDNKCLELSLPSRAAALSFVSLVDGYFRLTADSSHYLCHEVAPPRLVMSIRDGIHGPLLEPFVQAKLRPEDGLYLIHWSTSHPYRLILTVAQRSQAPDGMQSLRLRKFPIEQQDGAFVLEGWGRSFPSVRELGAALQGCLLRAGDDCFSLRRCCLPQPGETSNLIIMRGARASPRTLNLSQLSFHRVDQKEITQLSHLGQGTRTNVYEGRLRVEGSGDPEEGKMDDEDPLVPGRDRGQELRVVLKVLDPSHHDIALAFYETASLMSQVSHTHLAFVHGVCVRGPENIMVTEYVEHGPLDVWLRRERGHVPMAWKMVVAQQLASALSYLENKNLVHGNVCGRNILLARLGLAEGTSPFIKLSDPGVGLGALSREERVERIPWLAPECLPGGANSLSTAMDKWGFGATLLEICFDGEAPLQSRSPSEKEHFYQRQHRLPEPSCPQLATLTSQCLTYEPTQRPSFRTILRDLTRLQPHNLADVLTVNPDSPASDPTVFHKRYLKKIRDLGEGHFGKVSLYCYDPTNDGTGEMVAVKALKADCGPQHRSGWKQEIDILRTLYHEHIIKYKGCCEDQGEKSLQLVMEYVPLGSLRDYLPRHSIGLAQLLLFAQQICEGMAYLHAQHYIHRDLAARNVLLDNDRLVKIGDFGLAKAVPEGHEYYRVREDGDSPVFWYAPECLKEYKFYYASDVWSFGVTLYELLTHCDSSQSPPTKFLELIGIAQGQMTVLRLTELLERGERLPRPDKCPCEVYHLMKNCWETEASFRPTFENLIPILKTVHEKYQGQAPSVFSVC

As to `O=C(CCCCCCOc1ccc2cc1COC/C=C/COCc1cccc(c1)-c1ccnc(n1)N2)NO`, the IC50 was 2.1 nM in assay [1]; 1.4 nM in assay [2]; 80 nM in assay [4]; 10 to 1000 nM in [7]; 10 to 1000 nM in assay [8]; 1090 nM in [9]. The inhibition in assay [3] was 14%. Besides, the Activity in [5] was 21%; in assay [6], 26%; with MOLM-14 [11] it was 12.7%; in the assay on MOLM-14 [12], 1.3%. Moreover, in assay [10], the inhibition result is “Active”.
